Measurements as given in ChEMBL document CHEMBL4402602, “Discovery of (2R)-N-[3-[2-[(3-Methoxy-1-methyl-pyrazol-4-yl)amino]pyrimidin-4-yl]-1H-indol-7-yl]-2-(4-methylpiperazin-1-yl)propenamide (AZD4205) as a Potent and Selective Janus Kinase 1 Inhibitor” (J Med Chem, 2020).
In brackets after ≈: the same amount, converted by molar mass. Values belong to the molecule of their own block, whether it stands above or below them. Activity calls are given as the source filed them. The rule behind the calls is not given here.

Assays:
[1] = target: Voltage-gated inwardly rectifying potassium channel KCNH2 (Homo sapiens, UniProt Q12809); test: Inhibition of human ERG
Voltage-gated inwardly rectifying potassium channel KCNH2, sequence (Q12809 whole entry, the tested form may be a part): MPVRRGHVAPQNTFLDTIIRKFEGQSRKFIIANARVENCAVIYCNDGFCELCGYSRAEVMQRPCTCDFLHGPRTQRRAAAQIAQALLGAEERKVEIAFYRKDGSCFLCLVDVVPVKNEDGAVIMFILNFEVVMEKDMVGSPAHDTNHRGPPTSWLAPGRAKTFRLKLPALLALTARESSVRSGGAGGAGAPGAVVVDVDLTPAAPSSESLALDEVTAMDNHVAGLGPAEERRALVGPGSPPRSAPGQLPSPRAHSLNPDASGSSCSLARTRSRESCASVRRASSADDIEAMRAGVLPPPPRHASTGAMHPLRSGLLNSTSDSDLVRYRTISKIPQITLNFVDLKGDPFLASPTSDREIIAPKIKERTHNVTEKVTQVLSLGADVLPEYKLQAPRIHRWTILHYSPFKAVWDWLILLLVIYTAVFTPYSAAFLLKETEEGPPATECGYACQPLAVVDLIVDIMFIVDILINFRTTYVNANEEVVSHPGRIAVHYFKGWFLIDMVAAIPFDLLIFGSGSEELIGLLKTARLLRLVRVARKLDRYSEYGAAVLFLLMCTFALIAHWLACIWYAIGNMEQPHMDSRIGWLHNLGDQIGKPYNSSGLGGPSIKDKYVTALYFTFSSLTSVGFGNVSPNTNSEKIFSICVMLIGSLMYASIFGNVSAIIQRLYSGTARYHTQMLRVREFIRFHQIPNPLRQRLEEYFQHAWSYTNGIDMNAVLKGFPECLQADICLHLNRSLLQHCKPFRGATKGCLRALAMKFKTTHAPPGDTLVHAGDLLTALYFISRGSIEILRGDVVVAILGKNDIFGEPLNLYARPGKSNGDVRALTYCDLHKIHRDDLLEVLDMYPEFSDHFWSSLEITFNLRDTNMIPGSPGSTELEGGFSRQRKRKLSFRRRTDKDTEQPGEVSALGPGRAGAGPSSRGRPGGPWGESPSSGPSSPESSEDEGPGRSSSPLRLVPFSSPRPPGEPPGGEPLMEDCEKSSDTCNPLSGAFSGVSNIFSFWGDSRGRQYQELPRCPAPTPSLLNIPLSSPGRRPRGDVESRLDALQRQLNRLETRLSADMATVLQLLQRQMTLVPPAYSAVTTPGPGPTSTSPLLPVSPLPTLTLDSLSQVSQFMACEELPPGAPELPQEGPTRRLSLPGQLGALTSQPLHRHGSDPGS

Homo sapiens = species on record: Homo sapiens; test: Selectivity index, ratio of IC50 for inhibition of recombinant human N-terminal GST-tagged JAK2 (831 to 1132 residues) expressed in insect cells using 5FAM-labeled GEEPLYWSFPAKKK-NH2 peptide as substrate after 10 mins in presence of 5 mM ATP by caliper mobility shift assay to IC50 for inhibition of …
[2] = target: T1, Tyrosine-protein kinase JAK1 (Homo sapiens, UniProt P23458); test: Inhibition of recombinant human N-terminal GST-tagged JAK1 (866 to 1154 residues) expressed in insect cells using FITC-labeled C6-KKHTDDGYMPMSPGVA-NH peptide as substrate after 10 mins in presence of 5 mM ATP by caliper mobility shift assay
T1 sequence (P23458 whole entry, the tested form may be a part): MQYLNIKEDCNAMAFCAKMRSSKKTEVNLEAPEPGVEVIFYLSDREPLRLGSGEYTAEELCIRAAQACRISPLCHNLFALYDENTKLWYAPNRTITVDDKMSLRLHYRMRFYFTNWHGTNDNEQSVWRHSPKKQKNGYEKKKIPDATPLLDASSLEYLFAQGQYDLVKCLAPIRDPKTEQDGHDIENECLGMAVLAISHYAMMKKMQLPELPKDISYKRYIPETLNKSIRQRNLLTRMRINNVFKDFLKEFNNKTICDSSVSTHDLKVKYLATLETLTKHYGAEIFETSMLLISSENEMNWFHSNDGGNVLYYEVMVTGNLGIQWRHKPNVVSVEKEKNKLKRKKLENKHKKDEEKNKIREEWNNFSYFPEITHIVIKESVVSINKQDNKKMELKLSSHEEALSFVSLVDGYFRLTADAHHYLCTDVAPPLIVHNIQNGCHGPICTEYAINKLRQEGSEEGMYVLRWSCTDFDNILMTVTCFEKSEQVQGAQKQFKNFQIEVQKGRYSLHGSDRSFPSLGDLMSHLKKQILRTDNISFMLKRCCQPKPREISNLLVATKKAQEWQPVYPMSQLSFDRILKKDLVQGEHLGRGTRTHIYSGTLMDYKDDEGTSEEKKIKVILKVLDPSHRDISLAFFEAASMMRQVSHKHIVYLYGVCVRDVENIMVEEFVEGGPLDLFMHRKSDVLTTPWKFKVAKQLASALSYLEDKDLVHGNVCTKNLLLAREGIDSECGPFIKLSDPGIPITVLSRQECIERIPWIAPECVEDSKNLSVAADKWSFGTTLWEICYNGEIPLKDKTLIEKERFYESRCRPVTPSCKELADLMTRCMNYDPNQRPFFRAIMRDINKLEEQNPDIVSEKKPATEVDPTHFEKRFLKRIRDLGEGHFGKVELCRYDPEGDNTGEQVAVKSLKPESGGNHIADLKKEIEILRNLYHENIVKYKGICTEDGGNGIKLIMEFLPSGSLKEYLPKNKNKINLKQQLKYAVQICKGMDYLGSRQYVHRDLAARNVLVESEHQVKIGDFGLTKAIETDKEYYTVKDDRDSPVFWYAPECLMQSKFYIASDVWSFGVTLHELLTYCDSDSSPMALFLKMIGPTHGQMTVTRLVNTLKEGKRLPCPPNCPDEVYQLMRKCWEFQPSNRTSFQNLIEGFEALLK

[3] = target: Tyrosine-protein kinase JAK2 (Homo sapiens, UniProt O60674); test: Inhibition of recombinant human N-terminal GST-tagged JAK2 (831 to 1132 residues) expressed in insect cells using 5FAM-labeled GEEPLYWSFPAKKK-NH2 peptide as substrate after 10 mins in presence of 5 mM ATP by caliper mobility shift assay
Tyrosine-protein kinase JAK2, sequence (O60674 whole entry, the tested form may be a part): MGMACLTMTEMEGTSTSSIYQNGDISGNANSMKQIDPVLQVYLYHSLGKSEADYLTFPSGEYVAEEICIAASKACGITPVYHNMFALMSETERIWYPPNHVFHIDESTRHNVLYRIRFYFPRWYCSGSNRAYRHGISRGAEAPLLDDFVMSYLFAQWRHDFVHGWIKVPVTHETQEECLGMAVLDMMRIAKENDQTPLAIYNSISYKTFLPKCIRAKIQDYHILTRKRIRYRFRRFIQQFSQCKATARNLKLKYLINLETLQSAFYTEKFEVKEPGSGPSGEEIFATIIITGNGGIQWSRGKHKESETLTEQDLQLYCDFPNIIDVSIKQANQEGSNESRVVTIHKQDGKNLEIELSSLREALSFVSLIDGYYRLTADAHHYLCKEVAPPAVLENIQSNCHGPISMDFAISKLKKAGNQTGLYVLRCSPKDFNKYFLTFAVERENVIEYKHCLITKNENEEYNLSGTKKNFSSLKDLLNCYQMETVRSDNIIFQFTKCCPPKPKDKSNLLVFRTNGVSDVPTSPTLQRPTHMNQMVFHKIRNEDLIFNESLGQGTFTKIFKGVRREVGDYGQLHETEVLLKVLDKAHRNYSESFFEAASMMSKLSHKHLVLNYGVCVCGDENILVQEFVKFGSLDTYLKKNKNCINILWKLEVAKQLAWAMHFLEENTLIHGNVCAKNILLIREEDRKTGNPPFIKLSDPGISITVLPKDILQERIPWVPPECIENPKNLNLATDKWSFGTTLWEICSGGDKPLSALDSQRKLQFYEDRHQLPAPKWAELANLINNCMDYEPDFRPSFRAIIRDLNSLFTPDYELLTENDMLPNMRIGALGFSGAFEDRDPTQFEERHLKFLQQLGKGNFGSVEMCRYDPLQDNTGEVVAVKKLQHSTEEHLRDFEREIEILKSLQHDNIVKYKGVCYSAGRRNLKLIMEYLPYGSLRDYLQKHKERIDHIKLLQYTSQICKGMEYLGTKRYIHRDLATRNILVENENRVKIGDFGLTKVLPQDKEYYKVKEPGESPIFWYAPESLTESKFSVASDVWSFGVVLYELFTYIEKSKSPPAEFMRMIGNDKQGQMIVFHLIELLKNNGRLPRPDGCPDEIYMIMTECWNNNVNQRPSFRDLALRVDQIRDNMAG

[4] = target: T1, Tyrosine-protein kinase JAK1; test: Inhibition of JAK1 in human NCI-H1975 cells assessed as decrease in STAT3 phosphorylation measured after 1 hr by ELISA; format: cell-based
In short: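 Cellular mode-of-action assay in NCI-H1975 cells measuring inhibition of STAT3 phosphorylation. IC50 values are geometric means of at least two independent experiments.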

[5] = Volume of distribution at steady state in Han Wistar rat at 5 mg/kg, iv; format: ADME, organism-based; conditions: in vivo, read-out: Vdss
In short: (§1)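 Male Han Wistar rats. Oral dose 10 mg/kg in 0.1% HPMC. Intravenous dose 5 mg/kg in 40% DMA/40% PEG/20% saline. AUC, observed clearance, Vdss, half-life and oral bioavailability derived from plasma exposure.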

[6] = Half life in Han Wistar rat at 5 mg/kg, iv; format: ADME, organism-based; conditions: in vivo; in short: as §1
Mus musculus [7] = species on record: Mus musculus; conditions: 50 mg/kg
Mus musculus [8] = test: In vivo inhibition of JAK1 in human NCI-H1975 cells harboring EGFR T790M mutant xenografted in NCr nude mouse assessed as reduction of STAT3 phosphorylation at Y705 residue at 50 mg/kg measured after 8 hrs relative to control; format: functional; conditions: NCI-H1975, 8 h
[9] = Intrinsic clearance in human hepatocytes assessed per 10^-6 cells; format: ADME, cell-based, Hepatocyte
In short: (§2)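 Intrinsic clearance measured in fresh hepatocytes from rat, dog and human. Expressed as µL/min per 10⁶ cells.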

[10] = Half life in Beagle dog at 10 mg/kg, iv; format: ADME, organism-based, Canis lupus familiaris; conditions: in vivo
In short: (§3)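 Male beagle dogs. Oral dose 20 mg/kg in 0.1% HPMC, pH 2. Intravenous dose 10 mg/kg in 20% TEG/D5W. AUC, observed clearance, Vdss, half-life and oral bioavailability derived from plasma exposure.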

[11] = AUC in Han Wistar rat at 5 mg/kg, iv; format: ADME, organism-based; conditions: in vivo; in short: as §1
[12] = target: Vascular endothelial growth factor receptor 3 (Homo sapiens) (UniProt P35916); test: Inhibition of recombinant human N-terminal GST-tagged FLT4 (800 to end residues) expressed in baculovirus infected Sf21 cells at 1 uM relative to control
Vascular endothelial growth factor receptor 3 (Homo sapiens), sequence (P35916 whole entry): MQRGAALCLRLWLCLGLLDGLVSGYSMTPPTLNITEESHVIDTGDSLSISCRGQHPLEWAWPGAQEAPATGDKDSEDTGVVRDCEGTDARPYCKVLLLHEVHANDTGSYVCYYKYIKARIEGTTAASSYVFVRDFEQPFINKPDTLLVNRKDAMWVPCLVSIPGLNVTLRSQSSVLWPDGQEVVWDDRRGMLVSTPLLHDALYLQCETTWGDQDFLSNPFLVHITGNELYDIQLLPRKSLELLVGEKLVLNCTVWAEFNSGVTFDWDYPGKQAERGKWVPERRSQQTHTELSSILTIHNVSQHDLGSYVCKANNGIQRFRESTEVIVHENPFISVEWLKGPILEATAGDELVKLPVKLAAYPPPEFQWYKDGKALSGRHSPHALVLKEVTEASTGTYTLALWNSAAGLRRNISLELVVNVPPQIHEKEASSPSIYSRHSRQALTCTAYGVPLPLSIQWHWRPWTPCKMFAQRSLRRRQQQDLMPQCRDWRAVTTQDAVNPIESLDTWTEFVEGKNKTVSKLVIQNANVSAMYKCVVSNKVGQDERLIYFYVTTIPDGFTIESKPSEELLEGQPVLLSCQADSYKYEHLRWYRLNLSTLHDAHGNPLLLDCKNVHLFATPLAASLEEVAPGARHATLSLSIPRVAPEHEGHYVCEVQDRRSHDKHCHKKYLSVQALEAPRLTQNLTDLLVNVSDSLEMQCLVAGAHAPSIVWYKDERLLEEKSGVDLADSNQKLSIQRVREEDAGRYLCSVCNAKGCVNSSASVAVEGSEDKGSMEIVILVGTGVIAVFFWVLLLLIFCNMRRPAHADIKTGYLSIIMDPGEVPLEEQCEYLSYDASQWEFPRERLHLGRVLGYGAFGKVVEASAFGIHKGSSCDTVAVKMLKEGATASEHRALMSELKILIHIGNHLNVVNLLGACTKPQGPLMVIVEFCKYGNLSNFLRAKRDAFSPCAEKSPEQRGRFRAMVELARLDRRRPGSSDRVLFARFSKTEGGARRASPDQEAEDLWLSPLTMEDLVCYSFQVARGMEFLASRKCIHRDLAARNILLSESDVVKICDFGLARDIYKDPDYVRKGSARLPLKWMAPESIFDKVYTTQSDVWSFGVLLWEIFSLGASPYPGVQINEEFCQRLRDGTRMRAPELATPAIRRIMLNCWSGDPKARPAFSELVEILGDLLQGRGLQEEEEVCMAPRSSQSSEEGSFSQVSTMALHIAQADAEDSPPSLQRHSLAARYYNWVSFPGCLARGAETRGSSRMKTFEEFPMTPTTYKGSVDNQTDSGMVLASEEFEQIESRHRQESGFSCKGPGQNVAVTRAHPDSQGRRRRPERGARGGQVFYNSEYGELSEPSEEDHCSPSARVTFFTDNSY
In short: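 Single-point screen at 1 µM across a panel of 293 kinases. Percent inhibition recorded for each kinase.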

[13] = AUC in Beagle dog at 20 mg/kg, po; format: ADME, organism-based, Canis lupus familiaris; conditions: in vivo; in short: as §3
[14] = target: Cytochrome P450 (isoform not stated) (Homo sapiens, UniProt P04798+P05177+P05181+P08684+P10632+P10635+P11509+P11712+P13584+P20813+P20815+P20853+P24462+P24903+P33260+P33261+P51589+P78329+P98187+Q02928+Q08477+Q16678+Q16696+Q5TCH4+Q6VVX0+Q7Z449+Q8TAV3+Q96SQ9+Q9HB55); test: Inhibition of human Cytochrome P450; format: ADME, protein assay
In short: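 Inhibition tested against […] at up to 30 µM. IC50 reported.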

[15] = Solubility of compound in phosphate buffer at pH 7.4 and 37 degree C; format: physicochemical
[16] = Bioavailability in Han Wistar rat at 10 mg/kg, po; conditions: in vivo
NCI-H1975 [17] = test: Antitumor activity against human NCI-H1975 cells harboring EGFR T790M mutant xenografted in NCr nude mouse assessed as tumor growth inhibition at 50 mg/kg, po bid administered for 18 days post 10 days of implantation; format: functional, organism-based
In short: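 NCI-H1975 cells implanted subcutaneously in female NCr nude mice. Ten days later, mice with tumours averaging 189 mm³ (range 152–250) were randomized into groups of 6–8.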

NCI-H1975 [18] = conditions: Homo sapiens, 50 mg/kg
[19] = Clearance in Han Wistar rat at 5 mg/kg, iv; format: ADME, organism-based; conditions: in vivo; in short: as §1
[20] = Half life in Beagle dog at 20 mg/kg, po; format: ADME, organism-based, Canis lupus familiaris; conditions: in vivo; in short: as §3
[21] = Toxicity in NCr nude mouse xenografted with human NCI-H1975 cells harboring EGFR T790M mutant assessed as effect on body weight at 50 mg/kg, po bid administered for 18 days post 10 days of implantation; format: organism-based; conditions: in vivo
In short: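 Female NCr nude mice implanted subcutaneously with NCI-H1975 cells. Ten days after implantation, mice were randomized into groups of 6 to 8 (average tumor volume 189 mm³, range 152 to 250 mm³). They were dosed orally, as single agent or combination, at 50 mpk BID for 18 days. Vehicle was 20% captisol, with vehicle-treated controls.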

[22] = Half life in Han Wistar rat at 10 mg/kg, po; format: ADME, organism-based; conditions: in vivo; in short: as §1
[23] = AUC in Han Wistar rat at 10 mg/kg, po; format: ADME, organism-based; conditions: in vivo; in short: as §1
[24] = Apparent permeability across apical to basolateral membrane in human Caco2 cells; format: ADME, cell-based; conditions: Caco-2
In short: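 Caco-2 monolayer permeability measured in both directions, apical to basolateral and basolateral to apical. Papp reported for the A-to-B direction.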

[25] = Intrinsic clearance in rat hepatocytes assessed per 10^-6 cells; format: ADME, cell-based, Hepatocyte; in short: as §2
[26] = Bioavailability in Beagle dog at 20 mg/kg, po; conditions: in vivo
Mus musculus [27] = species on record: Mus musculus; conditions: 50 mg/kg; remark: listed apart in the source
[28] = Intrinsic clearance in dog hepatocytes assessed per 10^-6 cells; format: ADME, cell-based, Canis lupus familiaris, Hepatocyte; in short: as §2
[29] = Octanol-buffer partition coefficient, log D of the compound at pH 7.4 by shake flask method; format: physicochemical
[30] = Volume of distribution at steady state in Beagle dog at 10 mg/kg, iv; format: ADME, organism-based, Canis lupus familiaris; conditions: in vivo; in short: as §3
[31] = Efflux ratio of apparent permeability across basolateral to apical membrane over apical to basolateral membrane in human Caco2 cells; format: ADME, cell-based; conditions: Caco-2
In short: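 Caco-2 monolayer permeability measured in both directions, apical to basolateral and basolateral to apical. Efflux ratio is the B to A Papp divided by the A to B Papp.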

[32] = target: Non-receptor tyrosine-protein kinase TYK2 (Homo sapiens, UniProt P29597); test: Inhibition of TYK2 (unknown origin)
In short: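 JAK family biochemical kinase assay run at 5 mM ATP. IC50 values are geometric means of at least two independent experiments, SEM within 0.2 log units.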

[33] = Toxicity in NCr nude mouse xenografted with human NCI-H1975 cells harboring EGFR T790M mutant assessed as effect on body weight at 50 mg/kg, po bid administered for 18 days post 10 days of implantation in combination with osimertinib at 2.5 mg/kg, po qd; format: organism-based; conditions: in vivo
[34] = Solubility of compound at pH 6.5; format: physicochemical; conditions: buffer
[35] = AUC in Beagle dog at 10 mg/kg, iv; format: ADME, organism-based, Canis lupus familiaris; conditions: in vivo; in short: as §3
[36] = Solubility of compound at pH 7.4; format: physicochemical; conditions: buffer

Compound: Cc1cnc(Nc2cccnc2C)nc1-c1c[nH]c2c(NC(=O)[C@@H](C)N3CCN(C)CC3)cccc12
IC50 [1]: > 33000 nM | Ratio IC50 (Homo sapiens): > 230 | IC50 [2]: 130 nM | IC50 [3]: > 30000 nM | IC50 [4]: 180 nM

Compound: COc1nn(C)cc1Nc1ncc(F)c(-c2c[nH]c3c(NC(=O)[C@@H](C)N4CCN(C)CC4)cccc23)n1
IC50 [1]: > 33000 nM | Ratio IC50 (Homo sapiens): 347 | IC50 [4]: 120 nM

Compound: COc1nn(C)cc1Nc1ncc(C)c(-c2c[nH]c3c(NCc4ccc(C)nc4C)cccc23)n1
Ratio IC50 (Homo sapiens): 140 | IC50 [2]: 4 nM | IC50 [3]: 560 nM | solubility [36]: 0.1 µM (≈ 0.0469 µg/mL)

Compound: Cc1cnc(Nc2cccnc2F)nc1-c1c[nH]c2c(NC(=O)[C@@H](C)N3CCN(C)CC3)cccc12
IC50 [1]: 10000 nM | Ratio IC50 (Homo sapiens): > 1110 | IC50 [3]: 30000 nM | IC50 [4]: 80 nM

Compound: Cc1cnc(NC(=O)C2CC2)nc1-c1c[nH]c2c(NC(=O)CN3CCOCC3)cccc12
Ratio IC50 (Homo sapiens): > 12 | IC50 [2]: 2400 nM | IC50 [3]: > 30000 nM

Compound: Cc1cnc(NC(=O)C2CC2)nc1-c1c[nH]c2c(NC(=O)[C@H](C)N3CCN(C)CC3)cccc12
Ratio IC50 (Homo sapiens): > 27 | IC50 [2]: 1100 nM | IC50 [3]: > 30000 nM | solubility [36]: > 1000 µM

Compound: Cc1cnc(NC(=O)C2CC2)nc1-c1c[nH]c2c(NC(=O)C(C)(C)N3CCN(C)CC3)cccc12
Ratio IC50 (Homo sapiens): > 18 | IC50 [2]: 1700 nM | IC50 [3]: > 30000 nM | solubility [36]: > 1000 µM

More lines, main results first:

Vd [5]: 8.7 L/kg | half-life [6]: 6 h | CLH [9]: < 1 µL/min | half-life [10]: 9 h | AUC [11]: 1.2 µM·h | inhibition [12]: > 75% | IC50 [2]: 70 nM | AUC [13]: 5.3 µM·h | IC50 [3]: > 15000 nM | IC50 [14]: > 30000 nM | solubility [15]: 605 µM (≈ 296 µg/mL) | F [16]: 100% | clearance [19]: 20 mL/min/kg | IC50 [4]: 130 nM | half-life [20]: 9 h | half-life [22]: 7 h | AUC [23]: 1.7 µM·h | Papp A→B [24]: 7.51 ×10⁻⁶ cm/s | CLH [25]: < 1.9 µL/min | bioavailability [26]: 71% | CLH [28]: 2 µL/min | logD [29]: 1.7 | Vd [30]: 6.3 L/kg | efflux ratio [31]: 2.6 | IC50 [32]: 2800 nM | solubility [34]: > 1000 µM | AUC [35]: 3.1 µM·h
Compound: COc1nn(C)cc1Nc1nccc(-c2c[nH]c3c(NC(=O)[C@@H](C)N4CCN(C)CC4)cccc23)n1 [GOLIDOCITINIB]
IC50 [1]: > 100000 nM | inhibition (Mus musculus [7]): Active | inhibition in vivo at 50 mg/kg (Mus musculus [8]): 80% | Ratio IC50 (Homo sapiens): > 214 | TGI (NCI-H1975 [17]): inactive | TGI (NCI-H1975 [18]): Active | Activity [21]: Non-Toxic | inhibition (Mus musculus [27]): Active | Activity [33]: Non-Toxic

IC50 [2]: 2200 nM | IC50 [3]: > 30000 nM
Compound: Cc1cnc(NC(=O)C2CC2)nc1-c1c[nH]c2c(NC(=O)CN(C)C)cccc12
Ratio IC50 (Homo sapiens): > 13

IC50 [2]: 180 nM | IC50 [3]: > 30000 nM | solubility [36]: > 930 µM
Compound: Cc1cnc(NC(=O)C2CC2)nc1-c1c[nH]c2c(NC(=O)[C@@H](C)N3CCN(C)CC3)cccc12
Ratio IC50 (Homo sapiens): > 166

IC50 [4]: 94 nM
Compound: COc1nn(C)cc1Nc1ncc(Br)c(-c2c[nH]c3c(NC(=O)[C@@H](C)N4CCN(C)CC4)cccc23)n1
IC50 [1]: 15000 nM | Ratio IC50 (Homo sapiens): 196
